Measurements: ChEMBL document CHEMBL1671620, “Mutations in the fks1 gene in Candida albicans, C. tropicalis, and C. krusei correlate with elevated caspofungin MICs uncovered in AM3 medium using the method of the European Committee on Antibiotic Susceptibility Testing” (2008)
≈ marks a conversion by molar mass, not a printed value.

Assays:
Candida albicans [1] = experiment: Antifungal activity against Candida albicans isolate B311 expressing wild type 1,3-beta-glucan synthase grown on AM3 media after 48 hrs by EUCAST microdilution method; format: functional; settings: isolate B311, 24 h, in the assay text read “24 hrs” for “48 hrs”
In short: (§1)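 EUCAST (AFST-EUCAST) broth microdilution with caspofungin at 0.015 to 8 μg/ml final, in AM3 with glucose added to 2% final. Final inoculum was 10⁵ yeast cells/ml, with microplates prepared in batches and stored at −20°C. Plates were incubated at 35°C in humid ambient air and read spectrophotometrically after shaking at 24 h and 48 h. MIC was ≥50% growth reduction versus drug-free well; 90% end point also read at both times.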

Candida albicans [2] = experiment: Antifungal activity against Candida albicans isolate 2 expressing wild type 1,3-beta-glucan synthase grown on AM3 media after 48 hrs by EUCAST microdilution method; format: functional; settings: isolate 2, 24 h, in the assay text read “24 hrs” for “48 hrs”; in short: as §1
Candida albicans [3] = experiment: Antifungal activity against Candida albicans isolate 15 expressing wild type 1,3-beta-glucan synthase grown on AM3 media after 48 hrs by EUCAST microdilution method; format: functional; settings: isolate 15, 24 h, in the assay text read “24 hrs” for “48 hrs”; in short: as §1
Candida albicans [4] = experiment: Antifungal activity against Candida albicans isolate 4 expressing wild type 1,3-beta-glucan synthase grown on AM3 media after 48 hrs by EUCAST microdilution method; format: functional; settings: isolate 4, 24 h, in the assay text read “after 24 hrs” for “after 48 hrs”; in short: as §1
Candida albicans [5] = experiment: Antifungal activity against Candida albicans isolate 6 expressing wild type 1,3-beta-glucan synthase grown on AM3 media after 48 hrs by EUCAST microdilution method; format: functional; settings: isolate 6, 24 h, in the assay text read “after 24 hrs” for “after 48 hrs”; in short: as §1
Candida albicans [6] = experiment: Antifungal activity against Candida albicans isolate 12 expressing wild type 1,3-beta-glucan synthase grown on AM3 media after 48 hrs by EUCAST microdilution method; format: functional; settings: isolate 12, 24 h, in the assay text read “after 24 hrs” for “after 48 hrs”; in short: as §1
Candida albicans [7] = experiment: Antifungal activity against Candida albicans isolate 17 expressing wild type 1,3-beta-glucan synthase grown on AM3 media after 48 hrs by EUCAST microdilution method; format: functional; settings: isolate 17, 24 h, in the assay text read “after 24 hrs” for “after 48 hrs”; in short: as §1
Candida albicans [8] = experiment: Antifungal activity against Candida albicans isolate 7 expressing wild type 1,3-beta-glucan synthase grown on AM3 media after 48 hrs by EUCAST microdilution method; format: functional; settings: isolate 7, 24 h, in the assay text read “after 24 hrs” for “after 48 hrs”; in short: as §1
Candida albicans [9] = experiment: Antifungal activity against Candida albicans isolate 10 expressing wild type 1,3-beta-glucan synthase grown on AM3 media after 48 hrs by EUCAST microdilution method; format: functional; settings: isolate 10, 24 h, in the assay text read “after 24 hrs” for “after 48 hrs”; in short: as §1
Candida tropicalis = experiment: Antifungal activity against Candida tropicalis ATCC 750 expressing wild type 1,3-beta-glucan synthase grown on AM3 media after 48 hrs by EUCAST microdilution method; format: functional; settings: ATCC 750, 24 h, in the assay text read “24 hrs” for “48 hrs”; in short: as §1
Candida albicans [10] = experiment: Antifungal activity against Candida albicans isolate 18 expressing wild type 1,3-beta-glucan synthase grown on AM3 media after 24 hrs by EUCAST microdilution method; settings: isolate 18, 24 h
Candida albicans [11] = experiment: Antifungal activity against Candida albicans isolate 5 expressing wild type 1,3-beta-glucan synthase grown on RPMI media after 24 hrs by EUCAST microdilution method; settings: isolate 5, 24 h
Candida albicans [12] = experiment: Antifungal activity against Candida albicans isolate 6 expressing wild type 1,3-beta-glucan synthase grown on RPMI media after 24 hrs by EUCAST microdilution method; settings: isolate 6, 24 h
Candida albicans [13] = experiment: Antifungal activity against Candida albicans isolate 8 expressing wild type 1,3-beta-glucan synthase grown on RPMI media after 24 hrs by EUCAST microdilution method; settings: isolate 8, 24 h
Candida albicans [14] = experiment: Antifungal activity against Candida albicans isolate 9 expressing wild type 1,3-beta-glucan synthase grown on RPMI media after 24 hrs by EUCAST microdilution method; settings: isolate 9, 24 h
Candida albicans [15] = experiment: Antifungal activity against Candida albicans isolate 7 expressing wild type 1,3-beta-glucan synthase grown on RPMI media after 24 hrs by EUCAST microdilution method; settings: isolate 7, 24 h
Candida albicans [16] = experiment: Antifungal activity against Candida albicans isolate 25 expressing wild type 1,3-beta-glucan synthase grown on RPMI media after 24 hrs by EUCAST microdilution method; settings: isolate 25, 24 h
Candida albicans [17] = experiment: Antifungal activity against Candida albicans isolate 13 expressing wild type 1,3-beta-glucan synthase grown on RPMI media after 24 hrs by EUCAST microdilution method; settings: isolate 13, 24 h
Candida albicans [18] = experiment: Antifungal activity against Candida albicans isolate 12 expressing wild type 1,3-beta-glucan synthase grown on RPMI media after 24 hrs by EUCAST microdilution method; settings: isolate 12, 24 h
Candida albicans [19] = experiment: Antifungal activity against Candida albicans isolate 14 expressing wild type 1,3-beta-glucan synthase grown on RPMI media after 24 hrs by EUCAST microdilution method; settings: isolate 14, 24 h
Pichia kudriavzevii [20] = experiment: Antifungal activity against Candida krusei isolate 1 harboring 1,3-beta-glucan synthase HS1 point mutant grown on AM3 media after 24 hrs by EUCAST microdilution method; settings: isolate 1, 24 h
Pichia kudriavzevii [21] = experiment: Antifungal activity against Candida krusei isolate 1 harboring 1,3-beta-glucan synthase HS1 point mutant grown on RPMI media after 24 hrs by EUCAST microdilution method; settings: isolate 1, 24 h
Candida albicans [22] = experiment: Antifungal activity against Candida albicans isolate 19 harboring 1,3-beta-glucan synthase HS1 point mutant grown on AM3 media after 24 hrs by EUCAST microdilution method; settings: isolate 19, 24 h
Candida albicans [23] = experiment: Antifungal activity against Candida albicans isolate 22 harboring 1,3-beta-glucan synthase HS1 point mutant grown on AM3 media after 24 hrs by EUCAST microdilution method; settings: isolate 22, 24 h
Candida albicans [24] = experiment: Antifungal activity against Candida albicans isolate 19 harboring 1,3-beta-glucan synthase HS1 point mutant grown on RPMI media after 24 hrs by EUCAST microdilution method; settings: isolate 19, 24 h
Candida albicans [25] = experiment: Antifungal activity against Candida albicans isolate 20 harboring 1,3-beta-glucan synthase HS1 point mutant grown on RPMI media after 24 hrs by EUCAST microdilution method; settings: isolate 20, 24 h
Candida albicans [26] = experiment: Antifungal activity against Candida albicans isolate 24 harboring 1,3-beta-glucan synthase HS1 point mutant grown on RPMI media after 24 hrs by EUCAST microdilution method; settings: isolate 24, 24 h

## CC[C@H](C)C[C@H](C)CCCCCCCCC(=O)N[C@H]1C[C@@H](O)[C@@H](NCCN)NC(=O)[C@@H]2[C@@H](O)CCN2C(=O)[C@H]([C@H](O)CCN)NC(=O)[C@H]([C@H](O)[C@@H](O)c2ccc(O)cc2)NC(=O)[C@@H]2C[C@@H](O)CN2C(=O)[C@H]([C@@H](C)O)NC1=O [CASPOFUNGIN]
Candida albicans [1]
  MIC: 0.06 µg/mL (≈ 0.0549 µM)
Candida albicans [2]
  MIC: 0.03 µg/mL (≈ 0.0274 µM)
Candida albicans [3]
  MIC: 0.03 µg/mL (≈ 0.0274 µM)
Candida albicans [4]
  MIC: 0.03 µg/mL (≈ 0.0274 µM)
Candida albicans [5]
  MIC: 0.03 µg/mL (≈ 0.0274 µM)
Candida albicans [6]
  MIC: 0.03 µg/mL (≈ 0.0274 µM)
Candida albicans [7]
  MIC: 0.03 µg/mL (≈ 0.0274 µM)
Candida albicans [8]
  MIC: 0.06 µg/mL (≈ 0.0549 µM)
Candida albicans [9]
  MIC: 0.06 µg/mL (≈ 0.0549 µM)
Candida tropicalis
  MIC: 0.06 µg/mL (≈ 0.0549 µM)
Candida albicans [10]
  MIC: 0.015 µg/mL (≈ 0.0137 µM)
Candida albicans [11]
  MIC: 0.5 µg/mL (≈ 0.457 µM)
Candida albicans [12]
  MIC: 0.5 µg/mL (≈ 0.457 µM)
Candida albicans [13]
  MIC: 0.5 µg/mL (≈ 0.457 µM)
Candida albicans [14]
  MIC: 0.5 µg/mL (≈ 0.457 µM)
Candida albicans [15]
  MIC: 0.5 µg/mL (≈ 0.457 µM)
Candida albicans [16]
  MIC: 0.25 µg/mL (≈ 0.229 µM)
Candida albicans [17]
  MIC: 0.5 µg/mL (≈ 0.457 µM)
Candida albicans [18]
  MIC: 0.5 µg/mL (≈ 0.457 µM)
Candida albicans [19]
  MIC: 1 µg/mL (≈ 0.915 µM)
Pichia kudriavzevii [20]
  MIC: 4 µg/mL (≈ 3.66 µM)
Pichia kudriavzevii [21]
  MIC: 8 µg/mL (≈ 7.32 µM)
Candida albicans [22]
  MIC: 0.5 µg/mL (≈ 0.457 µM)
Candida albicans [23]
  MIC: 1 µg/mL (≈ 0.915 µM)
Candida albicans [24]
  MIC: 1 µg/mL (≈ 0.915 µM)
Candida albicans [25]
  MIC: 2 µg/mL (≈ 1.83 µM)
Candida albicans [26]
  MIC: 4 µg/mL (≈ 3.66 µM)
